Published values collected from several papers.
Lines come from different studies, so protocols differ.
Target: Insulin receptor (INSR, Homo sapiens, UniProt P06213)

CN(CCCC(F)(F)F)c1nccc(-c2cnn3ncccc23)n1 — remaining binding (binding; 1 µM): 78%
C[C@@H](c1ccc(-n2cnc3c(N)ncnc32)cc1)N1CCc2nn(C)c(Cc3ccccc3)c2C1=O — remaining binding (binding, competition with immobilised ligand; 0.1 µM): 100%
Nc1c(C(=O)NCc2ccc(C(=O)NCCCC3CCCCC3)cc2)cnn1-c1ccccc1 — remaining binding (cell-free assay, competition with immobilised ligand; 0.1 µM): 100%
c1cncc(-c2cccc(Nc3nccc(NC4CCCCC4)n3)c2)c1 — remaining binding (binding, competition with immobilised ligand; 10 µM): 27%
Cc1cc(-n2nc(Cc3cc(F)cc(C(F)(F)F)c3)nc2C)ccc1C(N)=O — remaining binding (cell-free assay, competition with immobilised ligand; 1 µM): 99%
C[C@@H]1CCN(c2nccc(-c3cnn4ncccc34)n2)C1 — remaining binding (binding; 1 µM): 72%
O=C(NCCCN1CCOCC1)c1ccc(Nc2ncc(Cl)c(-c3ccc(Cl)s3)n2)cc1 — remaining binding (binding, competition with immobilised ligand; 1 µM): 29%
CN(C)c1ncnc(-c2ccc3nc(Nc4cc(CN5CCN(C(=O)CC(F)(F)F)CC5)ccn4)[nH]c3c2)c1Cl — remaining binding (cell-free assay, competition with immobilised ligand; 1 µM): 100%
O=C(c1ccc(Nc2nccc(-c3cc4ccccc4s3)n2)cc1)N1CCC(N2CCCC2)CC1 — remaining binding (binding, competition with immobilised ligand; 1 µM): 66%
N[C@@H]1CCN(c2nccc(-c3cnn4ncccc34)n2)C1 — remaining binding (binding; 1 µM): 100%
CC(C)(C)c1ccc(-c2nc(CBr)nn2-c2cccc(O)c2)cc1 — remaining binding (cell-free assay, competition with immobilised ligand; 10 µM): 93%
CCCOc1ccc([C@@H]2[C@@H](C(=O)O)[C@H](c3ccc4c(c3)OCO4)CN2CC(=O)Nc2c(CC)cccc2CC)cc1 — remaining binding (cell-free assay, competition with immobilised ligand; 1 µM): 89%
F[C@@H]1CCN(c2nccc(-c3cnn4ncccc34)n2)C1 — remaining binding (binding; 1 µM): 91%
Cc1cnc(Nc2ccc(C(=O)N3CCC(N4CCCC4)CC3)cc2)nc1-c1cc2ccccc2s1 — remaining binding (binding, competition with immobilised ligand; 1 µM): 7.8%
Nc1ncc2c(n1)-c1c([nH]c3ccc(C#CC4CC4)cc13)CCCC2 — remaining binding (binding, competition with immobilised ligand; 1 µM): 80%
CC(=O)C1=C(C)N(c2cccc(C(F)(F)F)c2)C(=O)N[C@@H]1c1ccc(C#N)nc1 — remaining binding (cell-free assay, competition with immobilised ligand; 1 µM): 89.3%
Cc1cnn2ncc(-c3ccnc(N(C)C)n3)c2c1 — remaining binding (binding; 1 µM): 68%
COc1cnc(Nc2cccc(S(N)(=O)=O)c2)nc1N1CCN(c2ccccc2)CC1 — remaining binding (binding, competition with immobilised ligand; 1 µM): 81%
Cc1cc(NC(=O)c2cccc(S(F)(F)(F)(F)F)c2)cc(-n2ccn3nc(-c4cccnc4)cc23)c1 — remaining binding (cell-free assay, competition with immobilised ligand; 1 µM): 100%
CN(C)c1nccc(-c2cnn3ncccc23)n1 — remaining binding (binding; 1 µM): 79%
C[C@@H]1CN(c2ccc3ncc(-c4ccc5[nH]nc(C6CC6)c5c4)n3n2)C[C@H](C)O1 — remaining binding (binding, competition with immobilised ligand; 0.5 µM): 81%
COc1ccc2c(c1)O[C@@H](c1ccc(OC)c(OC)c1)C[C@H]2NC(=O)C1(c2ccc3c(c2)OC(F)(F)O3)CC1 — remaining binding (cell-free assay, competition with immobilised ligand; 1 µM): 79%
COc1cnc(Nc2cccc(S(N)(=O)=O)c2)nc1N1CCN(c2ccccc2)C(=O)C1 — remaining binding (binding, competition with immobilised ligand; 1 µM): 96%
CS(=O)(=O)NCC[C@H](NC(=O)c1cncc2c1cnn2-c1ccc(F)cc1)c1ccnc(S(C)(=O)=O)c1 — remaining binding (cell-free assay, competition with immobilised ligand; 1 µM): 92%
O=C(NCC1CCOCC1)c1n[nH]cc1NC(=O)c1c(F)cccc1F — remaining binding (binding, competition with immobilised ligand; 1 µM): 100%
